Source: PubChem
This excerpt belongs to a sample that is enriched for hits.
Yeast eIF2B = modulators of yeast eIF2B activity. S. cerevisiae eIF2B-epsilon R284H, GCN4-lacZ luminescence. inhibition, % at 25 µM (by protocol). hit rate 0.91% among 27,000;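 active means mutant luminescence inhibited past about 50% while wild type luminescence and mutant growth stay under set limits, limit read from the data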
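Material – yeast eIF2B-epsilon R284H mutant carrying GCN4–beta-galactosidase fusion · Medium – YPD yeast growth medium · Compound – one concentration, 25 µM, 0.25% DMSO · Times – 16 h at 30 °C exposure · Signal – Beta-Glo luminescence plus absorbance at 595 nm · Read-out – % inhibition of reporter signal and growth versus controls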
An asterisk follows results filed as active.

SMILES	Yeast eIF2B
Cc1cc(NC(=O)c2ccc(NC(=O)CC(C)C)cc2)no1	21.6
O=C(CSc1nc(-c2ccco2)cc(C(F)(F)F)n1)Nc1ccccc1C(F)(F)F	51.5*
CCCN(Cc1cc2ccc(C)cc2[nH]c1=O)S(=O)(=O)c1ccccc1	34.9
COC(=O)c1cc2occc2n1CC(=O)Nc1ccc(OC)c(OC)c1	60.3*
Clc1ccccc1-c1ccc(CN2CCN(c3ccccc3)CC2)o1	5.0
O=C(OCCn1cncn1)c1cc2ccccc2oc1=O	59.2*
O=C(CSc1nnc(-c2ccncc2)n1-c1ccc(Cl)cc1)NCc1cccs1	1.1
COC(=O)C1CCN(C(=O)C2CCCCC2)CC1	3.5
C/C(=C\c1ccccc1)C(=O)Nc1cc(C)on1	13.2
CCOC(=O)c1cc(C(C)(C)C)oc1CNC(=O)c1c(C)oc2c1CCCC2	1.2
COc1ccccc1NS(=O)(=O)c1cc(C(=O)NCCN2CCOCC2)ccc1Cl	29.3
O=C(Nc1ccccc1N1CCN(C(=O)c2ccccc2)CC1)c1cc2ccccc2o1	50.0*
Cc1cc(C)c(NC(=O)CS(=O)CC(=O)NC2CCCc3ccccc32)c(C)c1 (stereo not given)	19.7
CC(NC(=O)CSc1nc2ccccc2c(=O)n1CCCO)c1ccccc1 (stereo not given)	52.8*
COc1ccc(Cc2nnc(NC(=O)c3ccco3)s2)cc1	7.0
CCCCc1cc(=O)oc2c(CN3CCCC3)c(O)c(Cl)cc12	11.9
COc1ccc(S(=O)(=O)N2CCC(C(=O)N3CCCCC3)CC2)cc1Cl	14.3
CC(NC(=O)Cc1ccc(F)cc1)C(c1cccs1)N1CCN(C)CC1 (stereo not given)	31.3
Cc1cccc(C)c1NC(=O)CSc1nc(-c2ccco2)cc(C(F)(F)F)n1	16.9
CC(Sc1c[nH]c2ccccc12)C(=O)O (stereo not given)	-0.1
CCn1c(=O)cc(OCC(=O)Nc2ccc3c(c2)OCCO3)c2ccccc21	-9.2
O=C(CCN1CCCCC1)NCC1OCCc2ccccc21 (stereo not given)	3.3
O=C(CN(c1ccc(F)cc1)S(=O)(=O)c1ccc2c(c1)OCCO2)Nc1ccccc1	18.5
COc1cc(NC(=O)C2CC(=O)NC3=C2C(=O)CCC3)c(OC)cc1Cl (stereo not given)	11.3
COc1cccc(-c2nnc(-c3ccc(C(F)(F)F)cc3)o2)c1	-30.0
SMILES	Yeast eIF2B
CCCOc1ccc2oc(=O)c3c(c2c1)CCCN3C(=O)CN(C)Cc1ccccc1	29.5
CCOC(=O)COc1ccc(S(=O)(=O)NCc2ccncc2)cc1	-1.5
CCC(=O)N1CCc2cc(S(=O)(=O)NC(C(=O)NCc3ccccc3)C(C)C)ccc21 (stereo not given)	55.1*
Brc1cnn(-c2nc(N3CCOCC3)nc(N3CCOCC3)n2)c1	51.6*
CC(C)(C)C(=O)Nc1ccccc1N1CCN(C(=O)c2ccc(Cl)cc2)CC1	16.7
Cc1ccc(N2C(=O)N(CC(=O)N3CCCc4ccccc43)C(=O)C2C)cc1 (stereo not given)	4.3
Cc1cc(C)c(C(N)=O)c(Nc2ccc3c(c2)OCCO3)n1	-5.7
O=C(C1CCCN(Cc2ccccc2)C1)N1CCCCC1 (stereo not given)	11.6
COc1cccc(S(=O)(=O)N2CCOCC2)c1	17.2
CCCCCCC(=O)N(O)C1CC(=O)N(c2ccc(C)cc2)C1=O (stereo not given)	74.6
COc1ccc(N2C(=O)CC(SCC(=O)O)C2=O)cc1 (stereo not given)	37.1
Cc1ccc(-c2c(C)n([O-])c3c([n+]2=O)CCCC3)o1	5.4
Cc1ccn2c(C(=O)c3ccc(Cl)cc3)cnc2c1	28.9
O=c1ccnc(S/C=C/c2ccccc2)[nH]1	66.4*
CC1=Nc2ccccc2/C1=C\c1nc(-c2ccc(C(F)(F)F)cc2)oc1O	-15.8
CCOCC(=O)Nc1cccc(NC(C)=O)c1	72.2*
CCOC(=O)N1CCN(C(=O)COc2cc(=O)n(CC)c3ccccc23)CC1	67.8*
O=C(c1cc2ccccc2oc1=O)N(Cc1cccs1)Cc1cccs1	17.1
COc1ccc(F)cc1S(=O)(=O)Nc1ccc(C)cc1	20.7
CCOCC(=O)Nc1ccc(F)c(F)c1	12.3
COc1ccccc1NC(=O)c1cc2ccccc2o/c1=N\O	63.9*
Cc1csc(NC(=O)CCn2c(=O)sc3ccccc32)n1	18.3
CCCOCC1CC2(CC(C)(c3csc(N)n3)OC2=O)C(=O)O1 (stereo not given)	61.2*
Cc1occc1-c1nnc(SCC(=O)Nc2nc3ccccc3s2)o1	5.7
COC(=O)c1cc2ccccc2oc1=O	23.1
CN(Cc1c(F)cccc1Cl)c1nnnn1-c1ccccc1	11.2
O=C(c1ccc([N+](=O)[O-])cc1)N(Cc1ccc(Br)cc1)N1C(=O)CCCC1=O	5.9
